Activity calls are given as the source filed them. No cut-off for these calls is given here.
Key:
[1] = test system: Rattus norvegicus; assay: In vivo galactitol inhibitory activity measured by its ability to inhibit galactitol accumulation in lens at 9 mg/Kg/day; assay type: functional; conditions: Lens of camera-type eye
In short: (§1)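 Rats (n = 6) fed 20% galactose for 4 days, with compound given in the diet at the stated daily dose. Galactitol accumulation was measured in lens, sciatic nerve and diaphragm, and % inhibition was taken versus the nontreated group. Means are from three to eight drug-treated tissue samples. Dunnett's multiple comparison test was applied, with p > 0.05 reported as not significant.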

[2] = test system: Rattus norvegicus; assay: In vivo galactitol inhibitory activity measured by its ability to inhibit galactitol accumulation in lens at 50 mg/Kg/day; assay type: functional; conditions: Lens of camera-type eye
In short: (§2)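 Rats (n = 6) fed 20% galactose for 4 days, with compound given in the diet at the stated mg/kg per day. Galactitol accumulation in lens, sciatic nerve or diaphragm is scored as percent inhibition versus the non-treated group, as means of 3–8 drug-treated tissue samples. Dunnett's multiple comparison test applies; NS means p > 0.05.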

[3] = test system: Rattus norvegicus; assay: In vivo galactitol inhibitory activity measured by its ability to inhibit galactitol accumulation in diaphragm at 3 mg/Kg/day; assay type: functional; in short: as §2
[4] = test system: Rattus norvegicus; assay: In vivo galactitol inhibitory activity measured by its ability to inhibit galactitol accumulation in diaphragm at 9 mg/Kg/day; assay type: functional; in short: as §2
[5] = test system: Rattus norvegicus; assay: In vivo galactitol inhibitory activity measured by its ability to inhibit galactitol accumulation in diaphragm at 6 mg/Kg/day; assay type: functional; in short: as §2
[6] = test system: Rattus norvegicus; assay: In vivo galactitol inhibitory activity measured by its ability to inhibit galactitol accumulation in sciatic nerve at 9 mg/Kg/day; assay type: functional; in short: as §1
[7] = test system: Rattus norvegicus; assay: In vivo galactitol inhibitory activity measured by its ability to inhibit galactitol accumulation in sciatic nerve at 6 mg/Kg/day; NS=Not significant (% Inhibition); assay type: functional, organism-based; in short: as §1
[8] = test system: Mus musculus; assay: Antihyperglycemic activity measured as percent decrease in mice plasma glucose at 100 mg/Kg/day; assay type: functional
In short: (§3)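 Male db/db (C57BL/KsJ) mice, 4–6 per group, dosed at 100 mg/kg per day. Plasma glucose of the drug-treated group is expressed as percent decrease relative to a vehicle-treated control group. Values are mean ± SE, with p < 0.05 marked.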

[9] = test system: Rattus norvegicus; assay: In vivo galactitol inhibitory activity measured by its ability to inhibit galactitol accumulation in lens at 3 mg/Kg/day; NS=Not significant (% Inhibition); assay type: functional, organism-based; conditions: Lens of camera-type eye; in short: as §2
[10] = test system: Rattus norvegicus; assay: In vivo galactitol inhibitory activity measured by its ability to inhibit galactitol accumulation in sciatic nerve at 3 mg/Kg/day; NS=Not significant (% Inhibition); assay type: functional, organism-based; in short: as §1
[11] = test system: Rattus norvegicus; assay: In vivo galactitol inhibitory activity measured by its ability to inhibit galactitol accumulation in diaphragm at 50 mg/Kg/day; assay type: functional; in short: as §2
[12] = target: Aldo-keto reductase family 1 member B1 (Bos taurus) (UniProt P16116); assay: In vitro aldose reductase inhibitory activity measured by NADPH-dependent inhibition of glyceraldehyde reduction in a partially purified bovine lens preparation at 10E-6 M
In short: (§4)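 Aldose reductase partially purified from bovine lens. Inhibition of NADPH-dependent glyceraldehyde reduction is measured at the single stated concentration and reported as percent inhibition, the mean of two determinations.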

[13] = test system: Rattus norvegicus; assay: In vivo galactitol inhibitory activity measured by its ability to inhibit galactitol accumulation in sciatic nerve at 50 mg/Kg/day; assay type: functional; in short: as §1
[14] = test system: Rattus norvegicus; assay: In vivo galactitol inhibitory activity measured by its ability to inhibit galactitol accumulation in lens at 6 mg/Kg/day; NS=Not significant (% Inhibition); assay type: functional, organism-based; conditions: Lens of camera-type eye; in short: as §2
[15] = target: Aldo-keto reductase family 1 member B1 (Bos taurus) (UniProt P16116); assay: In vitro aldose reductase inhibitory activity measured by NADPH-dependent inhibition of glyceraldehyde reduction in a partially purified bovine lens preparation at 10E-7 M; in short: as §4
[16] = test system: Rattus norvegicus; assay: In vivo galactitol inhibitory activity measured by its ability to inhibit galactitol accumulation in diaphragm at 73 mg/Kg/day; assay type: functional; in short: as §2
[17] = test system: Rattus norvegicus; assay: In vivo galactitol inhibitory activity measured by its ability to inhibit galactitol accumulation in sciatic nerve at 73 mg/Kg/day; assay type: functional; in short: as §1
[18] = test system: Rattus norvegicus; assay: In vivo galactitol inhibitory activity measured by its ability to inhibit galactitol accumulation in lens at 66 mg/Kg/day; assay type: functional; conditions: Lens of camera-type eye; in short: as §1
[19] = test system: Rattus norvegicus; assay: In vivo galactitol inhibitory activity measured by its ability to inhibit galactitol accumulation in lens at 10 mg/Kg/day; assay type: functional; conditions: Lens of camera-type eye; in short: as §2
[20] = test system: Rattus norvegicus; assay: In vivo galactitol inhibitory activity measured by its ability to inhibit galactitol accumulation in sciatic nerve at 10 mg/kg/day; assay type: functional; in short: as §1
[21] = test system: Rattus norvegicus; assay: In vivo galactitol inhibitory activity measured by its ability to inhibit galactitol accumulation in diaphragm at 10 mg/kg/day; assay type: functional; in short: as §2
[22] = target: Aldo-keto reductase family 1 member B1 (Bos taurus) (UniProt P16116); assay: In vitro aldose reductase inhibitory activity measured by NADPH-dependent inhibition of glyceraldehyde reduction in a partially purified bovine lens preparation at 10E-5 M; in short: as §4
[23] = test system: Mus musculus; assay: Antihyperglycemic activity measured as percent decrease in mice plasma glucose at 20 mg/Kg/day; assay type: functional
In short: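 Male db/db (C57BL/KsJ) mice, 4–6 per group, dosed at the stated mg/kg per day. Plasma glucose is expressed as percent decrease versus the vehicle-treated group. Values are mean ± SE.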

[24] = test system: Rattus norvegicus; assay: In vivo galactitol inhibitory activity measured by its ability to inhibit galactitol accumulation in lens at 101 mg/Kg/day; NS=Not significant (% Inhibition); assay type: functional, organism-based; conditions: Lens of camera-type eye; in short: as §2
[25] = test system: Rattus norvegicus; assay: In vivo galactitol inhibitory activity measured by its ability to inhibit galactitol accumulation in sciatic nerve at 101 mg/kg/day; NS=Not significant (% Inhibition); assay type: functional, organism-based; in short: as §1
[26] = test system: Rattus norvegicus; assay: In vivo galactitol inhibitory activity measured by its ability to inhibit galactitol accumulation in diaphragm at 101 mg/kg/day; assay type: functional; in short: as §2
[27] = test system: Rattus norvegicus; assay: In vivo galactitol inhibitory activity measured by its ability to inhibit galactitol accumulation in diaphragm at 81 mg/Kg/day; assay type: functional; in short: as §2
[28] = test system: Rattus norvegicus; assay: In vivo galactitol inhibitory activity measured by its ability to inhibit galactitol accumulation in lens at 10 mg/Kg/day; NS=Not significant (% Inhibition); assay type: functional; conditions: Lens of camera-type eye; in short: as §2
[29] = test system: Rattus norvegicus; assay: In vivo galactitol inhibitory activity measured by its ability to inhibit galactitol accumulation in lens at 6 mg/Kg/day; assay type: functional, Lens of camera-type eye; conditions: Rattus norvegicus, Lens of camera-type eye; in short: as §2
[30] = test system: Rattus norvegicus; assay: In vivo galactitol inhibitory activity measured by its ability to inhibit galactitol accumulation in sciatic nerve at 81 mg/Kg/day; assay type: functional; in short: as §1
[31] = test system: Rattus norvegicus; assay: In vivo galactitol inhibitory activity measured by its ability to inhibit galactitol accumulation in lens at 81 mg/Kg/day; assay type: functional; conditions: Lens of camera-type eye; in short: as §1
[32] = test system: Rattus norvegicus; assay: In vivo galactitol inhibitory activity measured by its ability to inhibit galactitol accumulation in lens at 52 mg/Kg/day; assay type: functional; conditions: Lens of camera-type eye; in short: as §2
[33] = test system: Rattus norvegicus; assay: In vivo galactitol inhibitory activity measured by its ability to inhibit galactitol accumulation in sciatic nerve at 52 mg/Kg/day; assay type: functional; in short: as §1
[34] = test system: Rattus norvegicus; assay: In vivo galactitol inhibitory activity measured by its ability to inhibit galactitol accumulation in diaphragm at 52 mg/Kg/day; assay type: functional; in short: as §2
[35] = target: Aldo-keto reductase family 1 member B1 (Bos taurus) (UniProt P16116); assay: in vitro aldose reductase inhibitory activity measured by NADPH-dependent inhibition of glyceraldehyde reduction in a partially purified bovine lens preparation at 10e -7M conc.; g=no inhibitory activity
In short: (§5)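 Partially purified aldose reductase from bovine lens. Inhibition of NADPH-dependent glyceraldehyde reduction was measured at a single test concentration. Values are % inhibition of enzymatic activity, mean of two determinations.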

[36] = test system: Rattus norvegicus; assay: In vivo galactitol inhibitory activity measured by its ability to inhibit galactitol accumulation in lens at 94 mg/Kg/day; NS=not significant; assay type: functional, organism-based; conditions: Lens of camera-type eye; in short: as §1
[37] = test system: Rattus norvegicus; assay: In vivo galactitol inhibitory activity measured by its ability to inhibit galactitol accumulation in sciatic nerve at 94 mg/kg/day; NS=not significant; assay type: functional, organism-based; in short: as §1
[38] = target: Aldo-keto reductase family 1 member B1 (Bos taurus) (UniProt P16116); assay: in vitro aldose reductase inhibitory activity measured by NADPH-dependent inhibition of glyceraldehyde reduction in a partially purified bovine lens preparation at 10e -6M conc.; in short: as §5
[39] = test system: Mus musculus; assay: Antihyperglycemic activity was determined by measuring percent decrease in plasma glucose at 100 mg/kg/day; assay type: functional; in short: as §3

For `CN1C(=O)c2cc(Cl)c(Cl)cc2C12CC(=O)NC2=O` (stereo not given), the inhibition in vivo at 9 mg/kg/day [1] was 10%, the inhibition in vivo at 50 mg/kg/day [2] was 71% and the inhibition in vivo at 3 mg/kg/day [3] was 25%. It also gave an inhibition in vivo at 9 mg/kg/day [4] of 57%, an inhibition in vivo at 6 mg/kg/day [5] of 44% and an inhibition in vivo at 9 mg/kg/day [6] of 25%. The inhibition [7] was “inactive”, the Decrease [8] was 31% and the inhibition [9] was “inactive”. The inhibition [10] was “inactive”, the inhibition in vivo at 50 mg/kg/day [11] was 90% and the inhibition [12] was 83%. The inhibition in vivo at 50 mg/kg/day [13] was 94%, the inhibition [14] was “inactive” and the inhibition [15] was 38%.

`CCN1C(=O)c2ccccc2C12CC(=O)NC2=O` (stereo not given) gave an inhibition in vivo at 73 mg/kg/day [16] of 62%, an inhibition in vivo at 73 mg/kg/day [17] of 47% and an inhibition [12] of 21%. The inhibition [15] was 0% and the inhibition in vivo at 66 mg/kg/day [18] was 25%.

`O=C1CC2(C(=O)N1)C(=O)N1CCOc3cc(Cl)cc2c31` (stereo not given) was tested, and the inhibition in vivo at 10 mg/kg/day [19] was 20%, the inhibition in vivo at 10 mg/kg/day [20] was 57% and the inhibition in vivo at 10 mg/kg/day [21] was 88%. For the same compound, the inhibition [12] was 66% and the inhibition [15] was 32%.

`O=C1CC2(C(=O)N1)c1ccccc1S(=O)(=O)N2Cc1ccc(Cl)c(Cl)c1` (stereo not given) was tested, and the inhibition [22] was 63%, the Decrease [8] was 27% and the Decrease [23] was less than 15%. For the same compound, the inhibition [12] was 0%.

With `O=C1CC2(C(=O)N1)c1ccccc1C(=O)N2Cc1ccc(Br)cc1F` (stereo not given) the inhibition [24] was “inactive”, the inhibition [25] was “inactive” and the Decrease [8] was 36%. For the same compound, the inhibition [12] was 54%, the inhibition in vivo at 101 mg/kg/day [26] was 30% and the inhibition [15] was 7%.

With `CN1C(=O)c2cc(Cl)ccc2C12CC(=O)NC2=O` (stereo not given) the inhibition in vivo at 81 mg/kg/day [27] was 81%, the inhibition in vivo at 10 mg/kg/day [19] was 34% and the Decrease [8] was less than 15%. For the same compound, the inhibition [9] was “inactive”, the inhibition [28] was “inactive” and the inhibition in vivo at 6 mg/kg/day [29] was 31%. The inhibition in vivo at 81 mg/kg/day [30] was 77%, the inhibition in vivo at 81 mg/kg/day [31] was 54% and the inhibition [12] was 72%. The inhibition [14] was “inactive” and the inhibition [15] was 21%.

With `CN1C(=O)c2ccc(F)cc2C12CC(=O)NC2=O` (stereo not given) the inhibition in vivo at 52 mg/kg/day [32] was 26%, the inhibition in vivo at 3 mg/kg/day [3] was 15% and the Decrease [8] was less than 15%. The inhibition [9] was “inactive”, the inhibition [10] was “inactive” and the inhibition [12] was 74%. It also gave an inhibition in vivo at 52 mg/kg/day [33] of 71%, an inhibition [15] of 29% and an inhibition in vivo at 52 mg/kg/day [34] of 68%.

With `CC1(COc2ccc(CC3SC(=O)NC3=O)cc2)CCCCC1` (stereo not given) [CIGLITAZONE] the inhibition [35] was “inactive”, the inhibition [36] was “inactive” and the inhibition [37] was “inactive”. It also gave an inhibition [38] of 9% and a Decrease [39] of 32%.

— ChEMBL document CHEMBL1126205, “Novel spirosuccinimides with incorporated isoindolone and benzisothiazole 1,1-dioxide moieties as aldose reductase inhibitors and antihyperglycemic agents” (1992)
